≈ marks a conversion by molar mass, not a printed value. Calls of active or inactive are those of the source. The rule behind the calls is not given here.
Legend:
[1] = system: Nakaseomyces glabratus; experiment: Antimicrobial activity against Candida glabrata ATCC 90030 by broth dilution method; assay type: functional, organism-based
[2] = system: Pichia kudriavzevii; experiment: Antimicrobial activity against Candida krusei ATCC 6258 by broth dilution method; assay type: functional, organism-based
[3] = system: Candida albicans; experiment: Antimicrobial activity against Candida albicans ATCC 90028 by broth dilution method; assay type: functional, organism-based
[4] = system: Aspergillus fumigatus; experiment: Antimicrobial activity against Aspergillus fumigatus ATCC 90906 by broth dilution method; assay type: functional, organism-based
[5] = system: Staphylococcus aureus; experiment: Antimicrobial activity against methicillin-resistant Staphylococcus aureus ATCC 43300 by antimicrobial susceptibility test; assay type: functional, organism-based
[6] = system: Mycobacterium intracellulare; experiment: Antimicrobial activity against Mycobacterium intracellular ATCC 23068 by alamar blue method; assay type: functional, organism-based
In short: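 Modified Alamar Blue procedure, highest concentration 20 µg/mL. IC50 taken from dose-response curves, with amphotericin B as positive control.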

[7] = system: Leishmania major; experiment: Antileishmanial activity against Leishmania major MRHO/IR/75/ER promastigotes after 72 hrs by alamar blue assay; assay type: functional, organism-based
In short: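 Alamar Blue read-out against promastigotes, with pentamidine and amphotericin B as reference standards.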

[8] = system: Vero; experiment: Cytotoxicity against african green monkey Vero cells at 25 ug/ml; assay type: cell-based; settings: chlorocebus sabaeus
[9] = system: Cryptococcus neoformans; experiment: Antimicrobial activity against Cryptococcus neoformans ATCC 90113 by broth dilution method; assay type: functional, organism-based

Question: Which results are given for `CCCCCCCCCCCCCCCc1cc(O)cc(O)c1`?
Answer: Activity [1]: inactive; Activity [2]: inactive; Activity [3]: inactive; Activity [4]: inactive

Question: Which IC50 [5] does the source give for `CCCCC/C=C\C/C=C\CCCCCCCc1cc(O)cc(O)c1` here?
Answer: 6.5 µg/mL (≈ 18.9 µM)

Question: With `CCCCCCCC/C=C\CCCCCCCc1cc(O)cc(O)c1` as the compound, how does the IC50 [6] read?
Answer: 10 µg/mL (≈ 28.9 µM)

Question: What about the IC50 [5] of the same compound?
Answer: 8 µg/mL (≈ 23.1 µM)

Question: With `CCCCCCCCCCCCCCCCCc1cc(O)cc(O)c1` as the compound, how does the Activity [1] read?
Answer: inactive

Question: What about the Activity [2] of the same compound?
Answer: inactive

Question: What about the Activity [3] of the same compound?
Answer: inactive

Question: What about the Activity [4] of the same compound?
Answer: inactive

Question: With `N=C(N)c1ccc(OCCCCCOc2ccc(C(=N)N)cc2)cc1` [PENTAMIDINE] as the compound, how does the IC50 [7] read?
Answer: 0.6 µg/mL (≈ 1.76 µM)

Question: And the IC90 [7]?
Answer: 1.9 µg/mL (≈ 5.58 µM)

Question: For `C=CCCC/C=C\C=C\CCCCCCCCc1cc(O)cc(O)c1`, which IC50 [5] is on record?
Answer: 15 µg/mL (≈ 43.8 µM)

Question: Which results are given for `C=CCCC/C=C\C/C=C\CCCCCCCc1cc(O)cc(O)c1`?
Answer: IC50 [7]: 3.6 µg/mL (≈ 10.5 µM); IC90 [7]: 7 µg/mL (≈ 20.4 µM); Activity [8]: Non-toxic; IC50 [5]: 2.5 µg/mL (≈ 7.3 µM)

Question: With `O=C(O)c1cn(C2CC2)c2cc(N3CCNCC3)c(F)cc2c1=O` [CIPROFLOXACIN] as the compound, how does the IC50 [6] read?
Answer: 0.4 µg/mL (≈ 1.21 µM)

Question: With `C[C@@H]1[C@H](O)[C@@H](C)/C=C/C=C/C=C/C=C/C=C/C=C/C=C/[C@H](O[C@@H]2O[C@H](C)[C@@H](O)[C@H](N)[C@@H]2O)C[C@@H]2O[C@](O)(C[C@@H](O)C[C@@H](O)[C@H](O)CC[C@@H](O)C[C@@H](O)CC(=O)O[C@H]1C)C[C@H](O)[C@H]2C(=O)O` [AMPHOTERICIN B] as the compound, how does the IC50 [9] read?
Answer: 0.75 µg/mL (≈ 0.812 µM)

Source: ChEMBL document CHEMBL1157338, “5-alkylresorcinols from Merulius incarnatus” (J Nat Prod, 2006)
